Laboratory results from ChEMBL document CHEMBL5214999, “Identification and Optimization of a Ligand-Efficient Benzoazepinone Bromodomain and Extra Terminal (BET) Family Acetyl-Lysine Mimetic into the Oral Candidate Quality Molecule I-BET432” (J Med Chem, 2022).
In brackets after ≈: the same amount, converted by molar mass.

What was measured:
[1] = biological target: T1, Bromodomain-containing protein 4 (Homo sapiens, UniProt O60885); test: Inhibition of BRD4 BD2 (unknown origin) measured by TR-FRET assay
[2] = biological target: T1, Bromodomain-containing protein 4; test: Inhibition of BRD4 BD1 (unknown origin) measured by TR-FRET assay
C-C motif chemokine 2 = C-C motif chemokine 2 (Homo sapiens, UniProt P13500); test: Inhibition of MCP-1 in LPS-stimulated human whole blood incubate for 24 hrs by immuno assay; assay type: tissue-based
C-C motif chemokine 2, sequence (P13500 whole entry): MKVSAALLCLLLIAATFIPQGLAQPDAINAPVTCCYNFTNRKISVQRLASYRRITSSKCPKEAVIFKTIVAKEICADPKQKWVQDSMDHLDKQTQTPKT

[3] = Lipophilicity, logD of compound at pH 7.4 by Chromatography; assay type: physicochemical; conditions: buffer
[4] = Artificial membrane permeability of the compound; assay type: ADME; conditions: PAMPA; read-out: permeability
[5] = Solubility of the compound at pH 6.5 in fast state simulated intestinal fluid incubated for 16 hrs by HPLC analysis; assay type: physicochemical; conditions: fasted state simulated intestinal fluid
[6] = Intrinsic clearance in rat hepatocytes after 60 mins by LC-MS/MS analysis; assay type: ADME, cell-based, Hepatocyte; conditions: 1 h
[7] = Intrinsic clearance in human hepatocytes measured after 120 mins by LC-MS/MS analysis; assay type: ADME, cell-based, Hepatocyte; conditions: 2 h
[8] = Clearance in Wistar Han rat blood at 2.9 mg/kg, po or 2.1 mg/kg, iv measured upto 24 hrs by LC-MS/MS analysis; assay type: ADME, organism-based; conditions: whole blood
In short: (§1)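 Male Wistar Han rats and beagle dogs were dosed iv as a 1 h infusion in DMSO with 10% (w/v) Kleptose HPB in saline (2%:98% or 5%:95% v/v). Oral doses were given in 1% (w/v) methylcellulose (400 cps) aqueous suspension. Oral values are means of n = 3 and iv values n = 1 unless otherwise noted.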

[9] = Volume of distribution at steady state in Wistar Han rat at 2.9 mg/kg, po or 2.1 mg/kg, iv measured upto 24 hrs by LC-MS/MS analysis; assay type: ADME, organism-based; conditions: in vivo, read-out: Vdss; in short: as §1
[10] = Half-life in Wistar Han rat at 2.9 mg/kg, po or 2.1 mg/kg, iv measured upto 24 hrs by LC-MS/MS analysis; assay type: ADME, organism-based; conditions: in vivo; in short: as §1
[11] = Oral bioavailability in Wistar Han rat at 2.9 mg/kg measured upto 24 hrs by LC-MS/MS analysis; assay type: ADME, organism-based; conditions: in vivo; in short: as §1

SMILES: C[C@H]1C(=O)N(C)C=C(c2cn[nH]c2)c2cc([C@@H](O)CO)ccc21
- IC50 [1]: 39.8 nM
- IC50 [2]: 25.1 nM
- IC50 (C-C motif chemokine 2): 31.6 nM
- chromatographic logD [3]: 0.9
- Papp [4]: 0.7 ×10⁻⁶ cm/s
- solubility at 16 h [5]: 417 µg/mL (≈ 1330 µM)
- CLH [6]: < 0.8 mL/min/g
- CLH [7]: < 0.45 mL/min/g
- clearance [8]: 37 mL/min/kg
- Vd [9]: 1.5 L/kg
- half-life [10]: 45.6 min
- bioavailability [11]: 13%
